According to ChEMBL document CHEMBL4613227, “Synthesis and evaluation of the HIF-1α inhibitory activity of 3(5)-substituted-4-(quinolin-4-yl)- and 4-(2-phenylpyridin-4-yl)pyrazoles as inhibitors of ALK5” (Bioorg Med Chem Lett, 2020):
Active and inactive are the calls of the source. No cut-off for these calls is given here.

Key:
[1] = target: Hypoxia-inducible factor 1-alpha (Homo sapiens) (UniProt Q16665); assay: Inhibition of HIF1alpha transcriptional activity in hypoxia-induced human HCT116 cells co-transfected with luciferase reporter plasmid containing six copies of HREs and pRL-CMV plasmid by luciferase reporter gene assay; type: cell-based; conditions: HCT-116
Sequence of Hypoxia-inducible factor 1-alpha (Homo sapiens) (Q16665 whole entry, looked up): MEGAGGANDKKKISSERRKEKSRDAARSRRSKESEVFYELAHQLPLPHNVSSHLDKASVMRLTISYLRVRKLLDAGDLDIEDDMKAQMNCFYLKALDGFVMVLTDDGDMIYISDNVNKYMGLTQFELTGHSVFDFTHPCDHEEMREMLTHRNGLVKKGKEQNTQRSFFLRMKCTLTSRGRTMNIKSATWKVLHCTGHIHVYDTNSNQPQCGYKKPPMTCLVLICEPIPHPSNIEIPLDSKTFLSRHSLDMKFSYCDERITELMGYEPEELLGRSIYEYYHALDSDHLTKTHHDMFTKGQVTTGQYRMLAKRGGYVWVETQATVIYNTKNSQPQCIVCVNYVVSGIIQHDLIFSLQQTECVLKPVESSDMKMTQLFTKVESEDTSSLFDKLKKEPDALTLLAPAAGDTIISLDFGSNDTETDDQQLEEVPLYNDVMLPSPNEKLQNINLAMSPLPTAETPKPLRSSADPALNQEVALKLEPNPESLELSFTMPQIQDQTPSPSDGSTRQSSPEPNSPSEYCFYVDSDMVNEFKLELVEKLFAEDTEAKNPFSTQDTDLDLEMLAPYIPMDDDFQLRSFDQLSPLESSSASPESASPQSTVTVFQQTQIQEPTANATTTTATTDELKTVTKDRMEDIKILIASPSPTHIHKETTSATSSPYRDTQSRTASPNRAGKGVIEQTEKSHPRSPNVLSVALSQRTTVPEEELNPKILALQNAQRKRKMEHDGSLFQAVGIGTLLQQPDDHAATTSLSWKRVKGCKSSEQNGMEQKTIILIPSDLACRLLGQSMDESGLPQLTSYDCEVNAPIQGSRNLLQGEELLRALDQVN
Outline: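 HCT116 transiently co-transfected with pGL3-HRE-luciferase and pRL-CMV; after 24 h, incubated under hypoxia with graded concentrations; luciferase activity read; mean ± SD, three independent experiments.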

HCT-116 [2] = assay: Inhibition of hypoxia-induced HIF1alpha protein expression in human HCT116 cells incubated for 12 hrs under hypoxic condition by Western blot analysis; type: functional, cell-based
Outline: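 HCT116 held under normoxia or hypoxia 12 h with graded concentrations; nuclear extracts probed for HIF-1α by Western blot, Topo-I as loading control.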

HCT-116 [3] = assay: Antiproliferative activity against human HCT116 cells assessed as reduction in TNF-induced number of Edu positive cells at 50 uM pretreated for 12 hrs followed by TNF stimulation and measured after 30 mins by Edu-incorporation based fluorescence microscopic analysis; type: functional, cell-based
Outline: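 HCT116 cells pretreated 12 h (50 μM), then TNF 10 ng/ml for 30 min; EdU-labelled proliferating cells examined by fluorescence microscopy; mean ± SD of three independent experiments.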

HCT-116 [4] = assay: Inhibition of TNFalpha-induced HIF1alpha expression in human HCT116 cells at 10 to 50 uM by Western blot analysis; type: functional, cell-based
Outline: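 HCT116 exposed to TNF 10 ng/mL for 24 h with graded concentrations; total protein blotted for HIF-1α, Topo-I reprobe as loading control.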

HCT-116 [5] = assay: Down regulation of TNF-induced VEGF protein expression in human HCT116 cells at 50 uM pretreated for 12 hrs followed by TNF stimulation and measured after 24 hrs by Western blot analysis; type: functional, cell-based
Outline: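 HCT116 pretreated 12 h with 50 μM, then TNF (10 ng/mL) 24 h; whole cell extracts immunoblotted for ICAM-1, MMP-9, VEGF with tubulin as loading reference.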

HCT-116 [6] = assay: Induction of apoptosis in human HCT116 cells assessed as effect on cleaved caspase-3 expression at 50 uM preincubated for 12 hrs followed by TNF-stimulation and measured after 24 hrs by Western blot analysis; type: functional, cell-based
Outline: (§1)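 HCT116 pretreated 12 h with 50 μM, then TNF (10 ng/mL) 24 h; whole cell extracts blotted for cleaved caspase-8, cleaved caspase-3, cleaved PARP, tubulin.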

HCT-116 [7] = assay: Induction of apoptosis in human HCT116 cells assessed as PARP cleavage at 50 uM preincubated for 12 hrs followed by TNF-stimulation and measured after 24 hrs by Western blot analysis; type: functional, cell-based; outline: as §1
HCT-116 [8] = assay: Induction of apoptosis in human HCT116 cells assessed as necrotic cells at 50 uM preincubated for 12 hrs followed by TNF stimulation and measured after 24 hrs by Annexin-V/PI-staining based flow cytometric analysis (reference value: 3.6%); type: functional
HCT-116 [9] = assay: Induction of apoptosis in human HCT116 cells assessed as effect on cleaved caspase 3 expression at 50 uM after 12 hrs by Western blot analysis; type: functional, cell-based
HCT-116 [10] = assay: Induction of apoptosis in human HCT116 cells assessed as PARP cleavage at 50 uM after 12 hrs by Western blot analysis; type: functional, cell-based
HCT-116 [11] = assay: Induction of apoptosis in human HCT116 cells assessed as viable cells at 50 uM preincubated for 12 hrs followed by TNF stimulation and measured after 24 hrs by Annexin-V/PI-staining based flow cytometric analysis (reference value: 92.4%); type: functional; conditions: read-out: Activity
HCT-116 [12] = assay: Induction of apoptosis in human HCT116 cells assessed as early apoptotic cells at 50 uM preincubated for 12 hrs followed by TNF stimulation and measured after 24 hrs by Annexin-V/PI-staining based flow cytometric analysis (reference value: 2.8%); type: functional

Cc1cccc(-c2nn(CC(=S)Nc3cccc(C#N)c3)cc2-c2ccnc3ccccc23)n1
inhibition [1]: Dose-dependent effect | inhibition (HCT-116 [2]): Dose-dependent effect | Activity (HCT-116 [3]): Active | inhibition (HCT-116 [4]): Active | Activity (HCT-116 [5]): Active | Activity (HCT-116 [6]): Active | Activity (HCT-116 [7]): Active | Activity (HCT-116 [8]): 5.4% | Activity (HCT-116 [9]): Active | Activity (HCT-116 [10]): Active | viability at 50 µM (HCT-116 [11]): 86.8% | Activity (HCT-116 [12]): 4.4%
